From ChEMBL document CHEMBL1129653, “Synthesis and quantitative structure-activity relationship of a novel series of small conductance Ca(2+)-activated K+ channel blockers related to dequalinium” (J Med Chem, 1996)

Assays:
[1] = Equieffective molar ratio of compound to inhibit hyperpolarization in cultured rat sympathetic neurons; format: functional, Sympathetic neuron
Procedure, shortened: (§1)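 Rat sympathetic neurons dissociated, plated on laminin-coated dishes and cultured 3–10 days, then perfused with physiological salt solution (mM: NaCl 118, KCl 4.8, CaCl2 2.5). AHP inhibition taken as the peak difference between control and blocker records, as % of control AHP. Dequalinium reference run in each series. EMR is test-compound IC50 divided by dequalinium IC50 from the same experiment; IC50 by Hill fit, ≥3 cells.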

[2] = target: T1, Small conductance calcium-activated potassium channel (Rattus norvegicus, UniProt P70604+P70606+P70605); assay: SKCa-blocking activity by its ability to inhibit after hyperpolarization (AHP) in cultured rat sympathetic neurons; format: functional, cell-based; details: sympathetic neuron
Procedure, shortened: (§2)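 AHP block was the peak of the digitally subtracted control-minus-drug record, as % of control AHP at the same time point. IC50 came from a Hill equation fit over at least three cells. Test concentrations above 10–30 µM were generally avoided.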

[3] = target: T1, Small conductance calcium-activated potassium channel; assay: SKCa-blocking activity as inhibitino of after hyperpolarization (AHP) in cultured rat sympathetic neurons; No activity at maximal dose used; format: functional, cell-based; details: sympathetic neuron
Procedure, shortened: as §2, with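 “Cultured rat sympathetic neurons (laminin-coated dishes, 3–10 days) were perfused with physiological salt solution (mM: NaCl 118, KCl 4.8, CaCl2 2.5). AHP block” for “AHP block”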

[4] = Equieffective molar ratio of compound to inhibit hyperpolarization in cultured rat sympathetic neurons; No activity up to this concentration; format: functional, Sympathetic neuron; procedure, shortened: as §1
[5] = target: T1, Small conductance calcium-activated potassium channel; assay: SKCa-blocking activity as inhibition of after hyperpolarization (AHP) in cultured rat sympathetic neurons; Insufficient activity at maximal dose used; format: functional, cell-based; details: sympathetic neuron
Procedure, shortened: as §2, with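 “Cultured rat sympathetic neurons (laminin-coated dishes, 3–10 days) were perfused with physiological salt solution (mM: NaCl 118, KCl 4.8, CaCl2 2.5). AHP block” for “AHP block”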

[6] = Equieffective molar ratio of compound to inhibit hyperpolarization in cultured rat sympathetic neurons; Insufficient activity up to this concentration to determine; format: functional, Sympathetic neuron; procedure, shortened: as §1

| Structure (SMILES) | Ratio [1] | IC50 [2] | other results |
| --- | --- | --- | --- |
| c1ccc2c(NCCCCCCCCCCNc3ccnc4ccccc34)ccnc2c1 | 3.5 | – | – |
| Cc1cc(NCCCCCCCCCCCCNc2cc(C)[n+](Cc3ccccc3)c3ccccc23)c2ccccc2[n+]1Cc1ccccc1 | 4 | 2.4 µM | – |
| c1ccc2c(OCCCCCCCCCCOc3ccnc4ccccc34)ccnc2c1 | 16 | 18 µM | – |
| C[n+]1ccc(NCCCCCCCCNc2cc[n+](C)c3ccccc23)c2ccccc21 | 3.1 | 2.7 µM | – |
| C[n+]1ccc(CCCCCCCCCCc2cc[n+](C)c3ccccc23)c2ccccc21 | 26 | 40 µM | – |
| C[n+]1ccc(CCCCCCCCCCCCc2cc[n+](C)c3ccccc23)c2ccccc21 | 5.9 | 3.9 µM | – |
| c1ccc2c(CCCCCCCCCCCCc3ccnc4ccccc34)ccnc2c1 | – | – | IC50 [3]: > 10 µM; Ratio [4]: >10 |
| C[n+]1ccc(NCCCCCCCCCCNc2cc[n+](C)c3ccccc23)c2ccccc21 | 1.9 | 2.1 µM | – |
| C[n+]1ccc(OCCCCCCCCCCOc2cc[n+](C)c3ccccc23)c2ccccc21 | 7.2 | 6.8 µM | – |
| c1ccc2c(SCCCCCCCCCCSc3ccnc4ccccc34)ccnc2c1 | – | – | IC50 [5]: > 10 µM; Ratio [6]: >10 |
| Cc1cc(NCCCCCCCCCCNc2cc(C)[n+](CCC(c3ccccc3)c3ccccc3)c3ccccc23)c2ccccc2[n+]1CCC(c1ccccc1)c1ccccc1 | 6.2 | 4.3 µM | – |
| Cc1cc(NCCCCCCCCCCNc2cc(C)[n+](Cc3ccccc3)c3ccccc23)c2ccccc2[n+]1Cc1ccccc1 | 0.6 | 0.4 µM | – |
| C[n+]1ccc(NCCCCCCCCCCNc2cc[n+](C)c3cc(Cl)ccc23)c2ccc(Cl)cc21 | 1.5 | 1.3 µM | – |
| Cc1cc(NCCCCCCCCCCCCNc2cc(C)nc3ccccc23)c2ccccc2n1 | 7.1 | 3.8 µM | – |
| C[n+]1ccc(SCCCCCCCCCCSc2cc[n+](C)c3ccccc23)c2ccccc21 | 6.2 | 3.7 µM | – |
| COc1cc(C[n+]2c(C)cc(NCCCCCCCCCCNc3cc(C)[n+](Cc4cc(OC)cc(OC)c4)c4ccccc34)c3ccccc32)cc(OC)c1 | 2.1 | 1.7 µM | – |
| COc1cc(C[n+]2c(C)cc(NCCCCCCCCCCNc3cc(C)nc4ccccc34)c3ccccc32)cc(OC)c1 | 1.2 | 0.75 µM | – |
| Cc1cc(NCCCCCCCCCCCCNc2cc(C)[n+](Cc3ccccc3)c3ccccc23)c2ccccc2n1 | 8 | 4.4 µM | – |
| Cc1cc(NCCCCCCCCCCNc2cc(C)[n+](Cc3ccccc3)c3ccccc23)c2ccccc2n1 | 2.4 | 1.3 µM | – |
| c1ccc(C[n+]2ccc(NCCCCCCCCCCNc3cc[n+](Cc4ccccc4)c4ccccc34)c3ccccc32)cc1 | 1 | 0.7 µM | – |
| Cc1cc(N)c2ccccc2[n+]1CCCCCCCCCC[n+]1c(C)cc(N)c2ccccc21.[Cl-].[Cl-] [DEQUALINIUM CHLORIDE] | – | 1 µM | – |
| Cc1cc(NCCCCCCCCCCNc2cc(C)nc3ccccc23)c2ccccc2n1 [QUINDECAMINE] | 3.6 | 2.5 µM | – |
